≈ marks a conversion by molar mass, not a printed value.
What was measured:
[1] = test system: Streptococcus sp. 'group B'; assay: Antimicrobial activity against Group B Streptococcus serotype III NEM 316 by broth microdilution method; assay type: functional
Outline: (§1)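 Broth microdilution MICs read on a commercial dried panel system (type 3J), following CLSI guidelines. Isolates were grown in Todd-Hewitt broth at 37°C. Each strain was tested five times for reproducibility, with S. pneumoniae ATCC 49619 as the quality-control strain. β-lactamase activity was checked by the acidimetric method.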

[2] = test system: Streptococcus sp. 'group B'; assay: Antimicrobial activity against Group B streptococcus serotype VI R1 harboring F395L, V405A, R433H, H438Y, and G648A mutations in PBP 2X and T567I mutation in PBP 2B by broth microdilution method; assay type: functional
Outline: (§2)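 Broth microdilution MICs following CLSI guidelines, using a commercial panel system; GBS clinical isolates and reference strains grown in Todd-Hewitt broth at 37°C. Each strain tested five times to confirm reproducibility, with S. pneumoniae ATCC 49619 as quality-control strain. No β-lactamase activity by acidimetric method in any strain.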

[3] = test system: Streptococcus sp. 'group B'; assay: Antimicrobial activity against Group B streptococcus serotype VI R5 harboring F395L, V405A, R433H, H438Y, and G648A mutations in PBP 2X and T567I mutation in PBP 2B by broth microdilution method; assay type: functional; outline: as §2
[4] = test system: Streptococcus sp. 'group B'; assay: Antimicrobial activity against Group B streptococcus serotype Ib N2 harboring E63K mutation in PBP 2A and L41S mutation in PBP 1B by broth microdilution method; assay type: functional; outline: as §2
[5] = test system: Streptococcus sp. 'group B'; assay: Antimicrobial activity against Group B streptococcus serotype VI R4 harboring Q557E mutation in PBP 2X and T567I, Y262N mutations in PBP 2B by broth microdilution method; assay type: functional; outline: as §2
[6] = test system: Streptococcus sp. 'group B'; assay: Antimicrobial activity against Group B streptococcus R8 harboring T77I, S353F and A514V in PBP 2X; V80A and G613R in PBP 2B; and L45P, N163K, N723S and G527V in PBP 1A by broth microdilution method; assay type: functional; outline: as §2
[7] = test system: Streptococcus sp. 'group B'; assay: Antimicrobial activity against Group B streptococcus serotype VI N4 harboring E63K mutation in PBP 2A and L41S mutation in PBP 1B by broth microdilution method; assay type: functional; outline: as §2
[8] = test system: Streptococcus sp. 'group B'; assay: Antimicrobial activity against Group B streptococcus serotype Ib C2 harboring E63K mutation in PBP 2A and L41S mutation in PBP 1B by broth microdilution method; assay type: functional; outline: as §2
[9] = test system: Streptococcus sp. 'group B'; assay: Antimicrobial activity against Group B streptococcus serotype V C1 harboring E63K mutation in PBP 2A and L41S mutation in PBP 1B by broth microdilution method; assay type: functional; outline: as §2
[10] = test system: Streptococcus sp. 'group B'; assay: Antimicrobial activity against Group B Streptococcus serotype V harboring E63K mutation in PBP 2A and L41S mutation in PBP 1B by broth microdilution method
[11] = test system: Streptococcus sp. 'group B'; assay: Antimicrobial activity against Group B streptococcus serotype VI R2 harboring F395L, V405A, R433H, H438Y, and G648A mutations in PBP 2X and T567I mutation in PBP 2B by broth microdilution method; assay type: functional; outline: as §2
[12] = test system: Streptococcus sp. 'group B'; assay: Antimicrobial activity against Group B streptococcus serotype III N3 by broth microdilution method; assay type: functional; outline: as §1
[13] = test system: Streptococcus sp. 'group B'; assay: Antimicrobial activity against Group B streptococcus serotype Ib R3 harboring Q557E, A400V mutations in PBP 2X and T567I, G539E mutations in PBP 2B by broth microdilution method; assay type: functional; outline: as §2
[14] = test system: Streptococcus sp. 'group B'; assay: Antimicrobial activity against Group B streptococcus serotype Ia R7 harboring T77I, F395V and S353F in PBP 2X; V80A and G613R in PBP 2B; and L45P, N163K, N723S and Y470F in PBP 1A by broth microdilution method; assay type: functional; outline: as §2
[15] = test system: Streptococcus sp. 'group B'; assay: Antimicrobial activity against Group B Streptococcus serotype Ia N1 harboring E63K mutation in PBP 2A and L41S mutation in PBP 1B by broth microdilution method; assay type: functional; outline: as §2
[16] = test system: Streptococcus sp. 'group B'; assay: Antimicrobial activity against Group B streptococcus serotype VI R6 harboring F395L, V405A, R433H, H438Y, A374V and G648A mutations in PBP 2X and T567I mutation in PBP 2B by broth microdilution method; assay type: functional; outline: as §2

`CO/N=C(\C(=O)N[C@@H]1C(=O)N2C(C(=O)[O-])=C(C[N+]3(C)CCCC3)CS[C@H]12)c1csc(N)n1` [CEFEPIME] was tested, and the MIC [1] was no more than 0.5 µg/mL, the MIC [2] was 1 µg/mL (≈ 2.08 µM) and the MIC [3] was 1 µg/mL (≈ 2.08 µM). For the same compound, the MIC [4] was no more than 0.5 µg/mL, the MIC [5] was 1 µg/mL (≈ 2.08 µM) and the MIC [6] was 1 µg/mL (≈ 2.08 µM). It also gave an MIC [7] of no more than 0.5 µg/mL, an MIC [8] of no more than 0.5 µg/mL and an MIC [9] of no more than 0.5 µg/mL. It also gave an MIC [10] of no more than 0.5 µg/mL, an MIC [11] of 1 µg/mL (≈ 2.08 µM) and an MIC [12] of no more than 0.5 µg/mL. For the same compound, the MIC [13] was no more than 0.5 µg/mL, the MIC [14] was 2 µg/mL (≈ 4.16 µM) and the MIC [15] was no more than 0.5 µg/mL. The MIC [16] was 1 µg/mL (≈ 2.08 µM).
In the case of `CC[C@H]1OC(=O)[C@H](C)[C@@H](O[C@H]2C[C@@](C)(OC)[C@@H](O)[C@H](C)O2)[C@H](C)[C@@H](O[C@@H]2O[C@H](C)C[C@H](N(C)C)[C@H]2O)[C@](C)(O)C[C@@H](C)C(=O)[C@H](C)[C@@H](O)[C@]1(C)O` [ERYTHROMYCIN], the MIC [1] was no more than 0.12 µg/mL, the MIC [2] was no more than 0.12 µg/mL and the MIC [3] was no more than 0.12 µg/mL. The MIC [4] was no more than 0.12 µg/mL, the MIC [5] was greater than 2 µg/mL and the MIC [6] was greater than 2 µg/mL. For the same compound, the MIC [7] was no more than 0.12 µg/mL, the MIC [8] was no more than 0.12 µg/mL and the MIC [9] was no more than 0.12 µg/mL. It also gave an MIC [10] of no more than 0.12 µg/mL, an MIC [11] of no more than 0.12 µg/mL and an MIC [12] of no more than 0.12 µg/mL. It also gave an MIC [13] of no more than 0.12 µg/mL, an MIC [14] greater than 2 µg/mL and an MIC [15] of no more than 0.12 µg/mL. For the same compound, the MIC [16] was no more than 0.12 µg/mL.
`C=CC1=C(C(=O)O)N2C(=O)[C@@H](NC(=O)/C(=N\OCC(=O)O)c3csc(N)n3)[C@H]2SC1` [CEFIXIME] gave an MIC [1] of 0.5 µg/mL (≈ 1.1 µM), an MIC [2] greater than 1 µg/mL and an MIC [3] greater than 1 µg/mL. It also gave an MIC [4] of 1 µg/mL (≈ 2.21 µM), an MIC [5] greater than 1 µg/mL and an MIC [6] greater than 1 µg/mL. For the same compound, the MIC [7] was 0.5 µg/mL (≈ 1.1 µM), the MIC [8] was 0.5 µg/mL (≈ 1.1 µM) and the MIC [9] was 0.5 µg/mL (≈ 1.1 µM). It also gave an MIC [10] of 0.5 µg/mL (≈ 1.1 µM), an MIC [11] greater than 1 µg/mL and an MIC [12] of 0.5 µg/mL (≈ 1.1 µM). It also gave an MIC [13] greater than 1 µg/mL, an MIC [14] greater than 1 µg/mL and an MIC [15] of 0.5 µg/mL (≈ 1.1 µM). For the same compound, the MIC [16] was greater than 1 µg/mL.
`CO/N=C(\C(=O)N[C@@H]1C(=O)N2C(C(=O)OCOC(=O)C(C)(C)C)=C(/C=C\c3scnc3C)CS[C@H]12)c1csc(N)n1` [CEFDITOREN PIVOXIL] showed an MIC [1] of no more than 0.06 µg/mL, an MIC [2] of 0.25 µg/mL (≈ 0.403 µM) and an MIC [3] of 0.25 µg/mL (≈ 0.403 µM). The MIC [4] was no more than 0.06 µg/mL, the MIC [5] was 0.25 µg/mL (≈ 0.403 µM) and the MIC [6] was 0.5 µg/mL (≈ 0.805 µM). It also gave an MIC [7] of no more than 0.06 µg/mL, an MIC [8] of no more than 0.06 µg/mL and an MIC [9] of no more than 0.06 µg/mL. For the same compound, the MIC [10] was no more than 0.06 µg/mL, the MIC [11] was 0.25 µg/mL (≈ 0.403 µM) and the MIC [12] was no more than 0.06 µg/mL. It also gave an MIC [13] of 0.25 µg/mL (≈ 0.403 µM), an MIC [14] of 0.5 µg/mL (≈ 0.805 µM) and an MIC [15] of no more than 0.06 µg/mL. It also gave an MIC [16] of 0.25 µg/mL (≈ 0.403 µM).
`C[C@@H](O)[C@H]1C(=O)N2C(C(=O)O)=C(S[C@@H]3CN[C@H](C(=O)N(C)C)C3)[C@H](C)[C@H]12` [MEROPENEM] was tested, and the MIC [1] was no more than 0.12 µg/mL, the MIC [2] was 0.25 µg/mL (≈ 0.652 µM) and the MIC [3] was 0.25 µg/mL (≈ 0.652 µM). For the same compound, the MIC [4] was no more than 0.12 µg/mL, the MIC [5] was 0.25 µg/mL (≈ 0.652 µM) and the MIC [6] was 0.25 µg/mL (≈ 0.652 µM). For the same compound, the MIC [7] was no more than 0.12 µg/mL, the MIC [8] was no more than 0.12 µg/mL and the MIC [9] was no more than 0.12 µg/mL. It also gave an MIC [10] of no more than 0.12 µg/mL, an MIC [11] of 0.5 µg/mL (≈ 1.3 µM) and an MIC [12] of no more than 0.12 µg/mL. The MIC [13] was 0.25 µg/mL (≈ 0.652 µM), the MIC [14] was 0.25 µg/mL (≈ 0.652 µM) and the MIC [15] was no more than 0.12 µg/mL. It also gave an MIC [16] of 0.5 µg/mL (≈ 1.3 µM).
In the case of `CC[C@H]1OC(=O)[C@H](C)[C@@H](O[C@H]2C[C@@](C)(OC)[C@@H](O)[C@H](C)O2)[C@H](C)[C@@H](O[C@@H]2O[C@H](C)C[C@H](N(C)C)[C@H]2O)[C@](C)(OC)C[C@@H](C)C(=O)[C@H](C)[C@@H](O)[C@]1(C)O` [CLARITHROMYCIN], the MIC [1] was no more than 0.12 µg/mL, the MIC [2] was no more than 0.12 µg/mL and the MIC [3] was no more than 0.12 µg/mL. The MIC [4] was no more than 0.12 µg/mL, the MIC [5] was greater than 2 µg/mL and the MIC [6] was 1 µg/mL (≈ 1.34 µM). For the same compound, the MIC [7] was no more than 0.12 µg/mL, the MIC [8] was no more than 0.12 µg/mL and the MIC [9] was no more than 0.12 µg/mL. For the same compound, the MIC [10] was no more than 0.12 µg/mL, the MIC [11] was no more than 0.12 µg/mL and the MIC [12] was no more than 0.12 µg/mL. It also gave an MIC [13] of no more than 0.12 µg/mL, an MIC [14] of 2 µg/mL (≈ 2.67 µM) and an MIC [15] of no more than 0.12 µg/mL. For the same compound, the MIC [16] was no more than 0.12 µg/mL.
With `CCC[C@@H]1C[C@@H](C(=O)N[C@@H]([C@H]2O[C@H](SC)[C@H](O)[C@@H](O)[C@H]2O)[C@H](C)Cl)N(C)C1` [CLINDAMYCIN] the MIC [1] was no more than 0.12 µg/mL, the MIC [2] was no more than 0.12 µg/mL and the MIC [3] was no more than 0.12 µg/mL. For the same compound, the MIC [4] was no more than 0.12 µg/mL, the MIC [5] was greater than 1 µg/mL and the MIC [6] was no more than 0.12 µg/mL. The MIC [7] was no more than 0.12 µg/mL, the MIC [8] was no more than 0.12 µg/mL and the MIC [9] was no more than 0.12 µg/mL. The MIC [10] was no more than 0.12 µg/mL, the MIC [11] was no more than 0.12 µg/mL and the MIC [12] was no more than 0.12 µg/mL. For the same compound, the MIC [13] was no more than 0.12 µg/mL, the MIC [14] was no more than 0.12 µg/mL and the MIC [15] was no more than 0.12 µg/mL. For the same compound, the MIC [16] was no more than 0.12 µg/mL.

Reference: ChEMBL document CHEMBL1275555, “Genetic heterogeneity in pbp genes among clinically isolated group B Streptococci with reduced penicillin susceptibility” (2008)
